For 13 compounds, Activity, IC50 and Ki results are on record in ChEMBL document CHEMBL1155208 (Eur J Med Chem, 2009).

Data set [1] concerns Rattus norvegicus. Briefly: Antiamnesic activity against scopolamine-induced memory loss in Wistar rat assessed as latency time at 0.1 mg/kg, ip measured for 15 mins by passive avoidance step-down task test. Set-up: unit not given beside the values. The note with it: route intraperitoneal. It counts as functional. In outline:
(§1)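 Male Wistar rats (200-250 g), scopolamine 0.4 mg/kg ip to induce memory loss; test compound 0.1 mg/kg ip given together with scopolamine. Passive avoidance step-down task run in a rodent memory evaluator. Read-outs: basal latency (s) to reach the shock-free zone over trials I-III, memory latency (s) and number of mistakes, given as mean ± S.E.M.; p < 0.005 taken as significant.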

Data set [2] has as its system Rattus norvegicus. Briefly: Acute toxicity in po dosed rat assessed as death after 1 week. It counts as organism-based. To be noted: in vivo, 168 h. In outline:
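Rats fasted 16 h, six per group, given various oral doses; deaths recorded daily over 1 week of observation after treatment.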

Data set [3] has as its system Rattus norvegicus. The data set can be described thus: Effect on scopolamine-induced memory loss and learning impairment in Wistar rat assessed as transfer latency at 0.1 mg/kg, ip after 30 mins by elevated plus maze test. Format: functional. Set-up: unit not given beside the values. The note with it: route intraperitoneal. In outline: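 Male Wistar rats on an elevated plus maze. Scopolamine 0.4 mg/kg ip; test compound 0.1 mg/kg ip given together with scopolamine 30 min before exploration; controls received distilled water. On day 1 each rat explored the maze for 90 s. Transfer latency was measured on day 1 (TL1, learning) and on day 2 in the same animals (TL2, memory), and the average was reported.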

The target in data set [4] is T1, Muscarinic acetylcholine receptor M1 (Rattus norvegicus, UniProt P08482).
T1 sequence (P08482 whole entry): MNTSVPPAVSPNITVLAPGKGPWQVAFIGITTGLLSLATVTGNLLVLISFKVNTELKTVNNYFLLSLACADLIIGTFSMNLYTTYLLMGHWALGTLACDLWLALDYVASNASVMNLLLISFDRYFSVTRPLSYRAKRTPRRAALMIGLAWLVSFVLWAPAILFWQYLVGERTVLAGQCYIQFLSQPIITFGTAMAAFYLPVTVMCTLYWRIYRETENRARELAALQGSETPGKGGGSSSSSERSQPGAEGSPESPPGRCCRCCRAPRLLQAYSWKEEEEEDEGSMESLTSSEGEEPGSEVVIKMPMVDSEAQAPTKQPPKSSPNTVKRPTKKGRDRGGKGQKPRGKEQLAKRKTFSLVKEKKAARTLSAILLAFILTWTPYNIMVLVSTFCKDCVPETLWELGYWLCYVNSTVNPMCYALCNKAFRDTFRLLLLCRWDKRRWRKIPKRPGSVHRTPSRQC
Briefly: Displacement of [3H]QNB from muscarinic M1 receptor in Wistar rat brain cortex membrane after 2 hrs by liquid scintillation counting. Format: cell membranes. (In a radioligand displacement assay an active substance lowers the binding of a labelled ligand.)

Data set [5] has as its system Rattus norvegicus. The data set can be described thus: Antiamnesic activity against scopolamine-induced memory loss in Wistar rat assessed as number of mistake done at 0.1 mg/kg, ip measured for 15 mins by passive avoidance step-down task test. Format: functional. To be noted: route intraperitoneal. In outline: as §1
In data set [6] the test system is Rattus norvegicus. Briefly: Antiamnesic activity against scopolamine-induced memory loss in Wistar rat assessed as time taken to reach shock free zone at 0.1 mg/kg, ip measured for 15 mins by passive avoidance step-down task test. It counts as functional. More on the design: unit not given beside the values. To be noted: route intraperitoneal. In outline:
as §1

Each structure is given as a SMILES string.

A word on the IC50: it is the concentration that inhibits the measured activity by half. Usually Ki stands for a measure of affinity in units of concentration, obtained from inhibition or displacement. For `CN1CCC=C(C2SCC(=O)N2c2ccc(C(=O)O)cc2)C1` (stereo unspecified), the Activity with Rattus norvegicus [1] is listed as 4; with Rattus norvegicus [2], “Non-toxic”; in the data set with Rattus norvegicus [3] it was 18; with Rattus norvegicus [5], 14; in the data set on Rattus norvegicus [6] it was 6. The IC50 in data set [4] stood at 74 µM. The compound further showed a Ki in data set [4] of 37 µM.

Regarding `CC(C)N1C(=O)CSC1C1=CCCN(C)C1` (stereo unspecified), the Activity is 3 in the data set with Rattus norvegicus [1]; “Non-toxic” with Rattus norvegicus [2]; 35 with Rattus norvegicus [3]; 30 in the data set with Rattus norvegicus [5]; 8 with Rattus norvegicus [6]. Also, the 50% inhibitory concentration (IC50) in data set [4] was determined as 579 µM. The same compound had a Ki in data set [4] of 97 µM.

Regarding `CN1CCC=C(C2SCC(=O)N2c2ccc(Br)cc2)C1` (stereo unspecified), the Activity with Rattus norvegicus [1] is 3; with Rattus norvegicus [2] it was “Non-toxic”; in the data set on Rattus norvegicus [3], 38; with Rattus norvegicus [5], 29; in the data set on Rattus norvegicus [6], 7. Besides, the IC50 in data set [4] was 536 µM. In data set [4], this compound gave a Ki of 122 µM.

Regarding `CN1CCC=C(C2SCC(=O)N2c2ccc([N+](=O)[O-])cc2)C1` (stereo unspecified), the Activity in the data set on Rattus norvegicus [1] is listed as 4; in the data set with Rattus norvegicus [2], “Non-toxic”; in the data set with Rattus norvegicus [3], 21; in the data set with Rattus norvegicus [5], 25; in the data set with Rattus norvegicus [6], 7. The same compound showed an IC50 in data set [4] of 158 µM. The compound also had a Ki in data set [4] of 43 µM.

In the case of `CN1CCC=C(C2SCC(=O)N2c2ccccc2)C1` (stereo unspecified), the Activity in the data set with Rattus norvegicus [1] is given as 4; with Rattus norvegicus [2], “Non-toxic”; with Rattus norvegicus [3] it was 44; in the data set on Rattus norvegicus [5], 32; in the data set with Rattus norvegicus [6] it was 8. This compound also displayed an IC50 in data set [4] of 886 µM. The compound further had a Ki in data set [4] of 105 µM.

`CN1CCC=C(C2SCC(=O)N2c2ccc(Nc3ccccc3)cc2)C1` (stereo unspecified): the Activity is 3 with Rattus norvegicus [1]; “Non-toxic” with Rattus norvegicus [2]; 14 in the data set with Rattus norvegicus [3]; 16 in the data set on Rattus norvegicus [5]; 5 with Rattus norvegicus [6]. Also, the 50% inhibitory concentration (IC50) in data set [4] worked out at 48 µM. In addition, the Ki in data set [4] came to 19 µM.

As to `CN1CCC=C(C2SCC(=O)N2c2cccc(O)c2)C1` (stereo unspecified), the Activity in the data set with Rattus norvegicus [1] is given as 3; in the data set with Rattus norvegicus [2], “Non-toxic”; with Rattus norvegicus [3], 22; in the data set on Rattus norvegicus [5], 23; with Rattus norvegicus [6] it was 6. In data set [4], this compound yielded an IC50 of 563 µM. Also, the affinity in data set [4], expressed as Ki, was 102 µM.

Consider `CCCCCCN1C(=O)CSC1C1=CCCN(C)C1` (stereo unspecified), for which the Activity in the data set with Rattus norvegicus [1] is on record as 4; with Rattus norvegicus [2], “Non-toxic”; with Rattus norvegicus [3] it was 30; in the data set on Rattus norvegicus [5] it was 21; with Rattus norvegicus [6] it was 7. Further, the IC50 in data set [4] turned out to be 632 µM. Moreover, the Ki in data set [4] amounted to 110 µM.

As to `CCN1C(=O)CSC1C1=CCCN(C)C1` (stereo unspecified), the Activity is 2 in the data set on Rattus norvegicus [1]; “Non-toxic” with Rattus norvegicus [2]; 45 in the data set on Rattus norvegicus [3]; 21 in the data set with Rattus norvegicus [5]; 4 in the data set with Rattus norvegicus [6]. Besides, in data set [4], the 50% inhibitory concentration (IC50) amounted to 670 µM. Also, the Ki in data set [4] stood at 230 µM.

Regarding `CN1CCC=C(C2SCC(=O)N2Cc2ccccc2)C1` (stereo unspecified), the Activity in the data set with Rattus norvegicus [1] is reported as 4; in the data set with Rattus norvegicus [2] it was “Non-toxic”; in the data set on Rattus norvegicus [3], 19; in the data set on Rattus norvegicus [5], 30; with Rattus norvegicus [6], 7. In data set [4], this compound gave a half-maximal inhibitory concentration (IC50) of 789 µM. In data set [4], this compound had a Ki of 149 µM.

Take `Cc1ccc(N2C(=O)CSC2C2=CCCN(C)C2)c([N+](=O)[O-])c1` (stereo unspecified): the Activity in the data set with Rattus norvegicus [1] is 3; in the data set on Rattus norvegicus [2], “Non-toxic”; with Rattus norvegicus [3] it was 40; with Rattus norvegicus [5], 25; in the data set on Rattus norvegicus [6] it was 5. This compound also gave an IC50 in data set [4] of 626 µM. In data set [4], this compound showed a Ki of 125 µM.

For `CCCCN1C(=O)CSC1C1=CCCN(C)C1` (stereo unspecified), the Activity with Rattus norvegicus [1] is 4; in the data set with Rattus norvegicus [2] it was “Non-toxic”; in the data set on Rattus norvegicus [3], 17; in the data set on Rattus norvegicus [5], 12; in the data set with Rattus norvegicus [6], 5. The compound further came in with an IC50 in data set [4] of 68 µM. Further, the affinity in data set [4], expressed as Ki, was 32 µM.

Take `CN1CCC=C(C2SCC(=O)N2c2ccc(Cl)cc2)C1` (stereo unspecified): the Activity was 3 in the data set on Rattus norvegicus [1]; “Non-toxic” with Rattus norvegicus [2]; 42 in the data set on Rattus norvegicus [3]; 28 in the data set with Rattus norvegicus [5]; 3 with Rattus norvegicus [6]. In data set [4], this compound displayed an IC50 of 653 µM. The same compound displayed a Ki in data set [4] of 200 µM.
